Assay results collected from several papers.
Lines come from different studies, so protocols differ.
Target: Interleukin-1 receptor-associated kinase 3 (IRAK3, Homo sapiens, UniProt Q9Y616)
Sequence (Q9Y616 1-596, as in one of the studies): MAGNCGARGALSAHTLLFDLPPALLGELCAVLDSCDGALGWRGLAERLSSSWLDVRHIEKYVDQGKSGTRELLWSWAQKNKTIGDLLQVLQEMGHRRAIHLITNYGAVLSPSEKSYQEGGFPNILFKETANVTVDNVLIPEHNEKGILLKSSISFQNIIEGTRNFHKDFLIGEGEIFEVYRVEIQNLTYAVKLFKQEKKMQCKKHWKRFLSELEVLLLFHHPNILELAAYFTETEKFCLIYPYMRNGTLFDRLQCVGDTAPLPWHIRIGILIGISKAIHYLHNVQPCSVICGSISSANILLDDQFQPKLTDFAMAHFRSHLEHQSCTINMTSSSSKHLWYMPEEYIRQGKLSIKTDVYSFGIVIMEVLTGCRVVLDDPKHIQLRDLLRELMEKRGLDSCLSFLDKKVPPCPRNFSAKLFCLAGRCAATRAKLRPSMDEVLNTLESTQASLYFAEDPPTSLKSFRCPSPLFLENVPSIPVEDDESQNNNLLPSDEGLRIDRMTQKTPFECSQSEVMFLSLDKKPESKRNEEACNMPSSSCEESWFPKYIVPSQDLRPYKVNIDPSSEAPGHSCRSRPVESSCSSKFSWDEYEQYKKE

Structure (SMILES)	effect on	technique	tested at	remaining binding [%]
CNC(=O)[C@@H]1CC[C@@H](n2c(-c3ccc4cnccc4c3)nc3ccc(C(=O)NCc4cccc(C(N)=O)c4)cc32)C1	binding	competition with immobilised ligand	1 µM	97
Cc1cnn2ncc(-c3ccnc(N(C)C)n3)c2c1	binding		1 µM	70
Cc1cnc(Nc2ccc(C(=O)N3CCC(N4CCCC4)CC3)cc2)nc1-c1cc2ccccc2s1	binding	competition with immobilised ligand	1 µM	5.3
CN(C(=O)c1ccccc1)c1cc(N(C)c2ccc3c(c2)CCc2ccc(C(=O)NCCN4CCOCC4)cc2C3=O)ccc1F	cell-free assay	competition with immobilised ligand	1 µM	91
O=C(NCC1CCOCC1)c1n[nH]cc1NC(=O)c1c(F)cccc1F	binding	competition with immobilised ligand	1 µM	92
CN(C)c1nccc(-c2cnn3ncccc23)n1	binding		1 µM	100
Nc1ncc2c(n1)-c1c([nH]c3ccc(C#CC4CC4)cc13)CCCC2	binding	competition with immobilised ligand	1 µM	71
O=C1CCc2cc(Nc3cc(OC4CCOCC4)c([N+](=O)[O-])cc3Cl)ccc2N1	cell-free assay	competition with immobilised ligand	1 µM	98
O=C(NCCCN1CCOCC1)c1ccc(Nc2nccc(-c3cc4ccccc4s3)n2)cc1	binding	competition with immobilised ligand	1 µM	8.4
C[C@@H]1CCN(c2nccc(-c3cnn4ncccc34)n2)C1	binding		1 µM	52
Cn1nc(C(F)(F)F)cc1-c1cnc(N2CCc3cc(S(=O)(=O)Nc4c(F)cc(Cl)cc4F)cc(N4CCCC4=O)c32)nc1	cell-free assay	competition with immobilised ligand	1 µM	100
C=CC(=O)N1CCC(C(=O)NCC(=O)N2CCN(c3nc(-c4cnc(N)nc4C(F)F)nc(N4CCOCC4)n3)CC2)CC1	binding	competition with immobilised ligand	1 µM	89
CN(CCCC(F)(F)F)c1nccc(-c2cnn3ncccc23)n1	binding		1 µM	94
CN(c1ccnc(CNc2nc(Nc3ccc4c(c3)CC(=O)N4)ncc2C(F)(F)F)n1)S(C)(=O)=O	cell-free assay	competition with immobilised ligand	1 µM	11
CN(C)c1ncc(F)c(-c2cnn3ncccc23)n1	binding		1 µM	100
c1cncc(-c2cccc(Nc3nccc(NC4CCCCC4)n3)c2)c1	binding	competition with immobilised ligand	10 µM	4.5
CNC(=O)Nc1ccc2c(c1)CC[C@@]21OC(=O)N(CC(=O)N(Cc2ccc(F)cc2)[C@@H](C)C(F)(F)F)C1=O	cell-free assay	competition with immobilised ligand	1 µM	95
FC(F)(F)Oc1cccc(-c2cnc3ccc(-c4ccncc4)nn23)c1	cell-free assay	competition with immobilised ligand	5 µM	7.6
CC1CCCN1c1nccc(-c2cnn3ncccc23)n1 (stereo not drawn)	binding		1 µM	72
CS(=O)(=O)N1CCCC(NC(=O)[C@H](CCC2CCCCC2)NC(=O)c2ccc(CNc3ncnc4c3nnn4-c3ccccc3)cc2)C1 (stereo partly drawn)	cell-free assay	competition with immobilised ligand	0.1 µM	100
O=C(NCCCN1CCOCC1)c1ccc(Nc2ncc(Cl)c(-c3ccc(Cl)s3)n2)cc1	binding	competition with immobilised ligand	1 µM	13
